Source: ChEMBL document CHEMBL3351385, “Synthesis and preliminary mechanistic evaluation of 5-(p-tolyl)-1-(quinolin-2-yl)pyrazole-3-carboxylic acid amides with potent antiproliferative activity on human cancer cell lines” (Eur J Med Chem, 2014)
Active and inactive are the calls of the source. The calls are words filed in the database; no cut-off is given here.

How the values were obtained:
[1] = biological target: Tau-tubulin kinase 2 (Homo sapiens) (UniProt Q6IQ55); experiment: Inhibition of TTBK2 (unknown origin) assessed as remaining enzyme activity at 10 uM by radioactive [33P]-ATP filter binding assay
[2] = biological target: Mitogen-activated protein kinase 11 (Homo sapiens) (UniProt Q15759); experiment: Inhibition of p38beta (unknown origin) assessed as remaining enzyme activity at 10 uM by radioactive [33P]-ATP filter binding assay
[3] = biological target: Mitogen-activated protein kinase kinase kinase 9 (Homo sapiens) (UniProt P80192); experiment: Inhibition of MLK1 (unknown origin) assessed as remaining enzyme activity at 10 uM by radioactive [33P]-ATP filter binding assay
[4] = biological target: Serine/threonine-protein kinase SIK3 (Homo sapiens) (UniProt Q9Y2K2); experiment: Inhibition of SIK3 (unknown origin) assessed as remaining enzyme activity at 10 uM by radioactive [33P]-ATP filter binding assay
[5] = biological target: Interleukin-1 receptor-associated kinase 4 (Homo sapiens) (UniProt Q9NWZ3); experiment: Inhibition of IRAK4 (unknown origin) assessed as remaining enzyme activity at 10 uM by radioactive [33P]-ATP filter binding assay
[6] = biological target: Serine/threonine-protein kinase Chk2 (Homo sapiens) (UniProt O96017); experiment: Inhibition of CHK2 (unknown origin) assessed as remaining enzyme activity at 10 uM by radioactive [33P]-ATP filter binding assay
Procedure, shortened: (§1)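 A single 10 µM concentration was tested across a 140-kinase panel. Activity was measured by a radioactive 33P-ATP filter-binding assay run at the International Center for Kinase Profiling, University of Dundee.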

[7] = biological target: Rho-associated protein kinase 2 (Homo sapiens) (UniProt O75116); experiment: Inhibition of ROCK2 (unknown origin) assessed as remaining enzyme activity at 10 uM by radioactive [33P]-ATP filter binding assay
[8] = biological target: Testis-specific serine/threonine-protein kinase 1 (Homo sapiens) (UniProt Q9BXA7); experiment: Inhibition of TSSK1 (unknown origin) assessed as remaining enzyme activity at 10 uM by radioactive [33P]-ATP filter binding assay
[9] = biological target: Ephrin type-B receptor 1 (Homo sapiens) (UniProt P54762); experiment: Inhibition of EPHB1 (unknown origin) assessed as remaining enzyme activity at 10 uM by radioactive [33P]-ATP filter binding assay; procedure, shortened: as §1
[10] = biological target: Serine/threonine-protein kinase STK11 (Homo sapiens) (UniProt Q15831); experiment: Inhibition of LKB1 (unknown origin) assessed as remaining enzyme activity at 10 uM by radioactive [33P]-ATP filter binding assay
[11] = Induction of cell cycle arrest in human Mahlavu cells assessed as accumulation at G0/G1 phase at cytotoxic IC50 level after 48 hrs by propidium iodide staining based FACS method; assay type: functional
[12] = biological target: Mitogen-activated protein kinase 7 (Homo sapiens) (UniProt Q13164); experiment: Inhibition of ERK5 (unknown origin) assessed as remaining enzyme activity at 10 uM by radioactive [33P]-ATP filter binding assay; procedure, shortened: as §1
[13] = biological target: Mitogen-activated protein kinase 3 (Homo sapiens) (UniProt P27361); experiment: Inhibition of ERK1 (unknown origin) assessed as remaining enzyme activity at 10 uM by radioactive [33P]-ATP filter binding assay; procedure, shortened: as §1
[14] = Induction of cell cycle arrest in human Mahlavu cells assessed as accumulation at S phase at cytotoxic IC50 level after 48 hrs by propidium iodide staining based FACS method; assay type: functional
[15] = biological target: Dual specificity testis-specific protein kinase 1 (Homo sapiens) (UniProt Q15569); experiment: Inhibition of TESK1 (unknown origin) assessed as remaining enzyme activity at 10 uM by radioactive [33P]-ATP filter binding assay
[16] = biological target: Serine/threonine-protein kinase ULK1 (Homo sapiens) (UniProt O75385); experiment: Inhibition of ULK1 (unknown origin) assessed as remaining enzyme activity at 10 uM by radioactive [33P]-ATP filter binding assay
[17] = biological target: Serine/threonine-protein kinase pim-1 (Homo sapiens) (UniProt P11309); experiment: Inhibition of PIM1 (unknown origin) assessed as remaining enzyme activity at 10 uM by radioactive [33P]-ATP filter binding assay
[18] = biological target: Serine/threonine-protein kinase 26 (Homo sapiens) (UniProt Q9P289); experiment: Inhibition of MST4 (unknown origin) assessed as remaining enzyme activity at 10 uM by radioactive [33P]-ATP filter binding assay
[19] = biological target: Maternal embryonic leucine zipper kinase (Homo sapiens) (UniProt Q14680); experiment: Inhibition of MELK (unknown origin) assessed as remaining enzyme activity at 10 uM by radioactive [33P]-ATP filter binding assay
[20] = biological target: Serine/threonine-protein kinase PAK 4 (Homo sapiens) (UniProt O96013); experiment: Inhibition of PAK4 (unknown origin) assessed as remaining enzyme activity at 10 uM by radioactive [33P]-ATP filter binding assay
[21] = biological target: Tyrosine-protein kinase Lck (Homo sapiens) (UniProt P06239); experiment: Inhibition of LCK (unknown origin) assessed as remaining enzyme activity at 10 uM by radioactive [33P]-ATP filter binding assay
[22] = Induction of cell cycle arrest in human Mahlavu cells assessed as accumulation at G2/M phase at cytotoxic IC50 level after 48 hrs by propidium iodide staining based FACS method; assay type: functional
Huh-7 = experiment: Induction of cell death in human HuH7 cells assessed as DNA fragmentation at cytotoxic IC50 level after 72 hrs by Hoechst 33258 staining based […]; assay type: functional
Procedure, shortened: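 Cells were washed in cold PBS, fixed 10 min in cold methanol and stained with Hoechst 33258 at 3 µg/mL for 5 min in the dark. Nuclear condensation and fragmentation were examined by fluorescence microscopy at 40×.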

Sequence of Serine/threonine-protein kinase STK11 (Homo sapiens) (Q15831 whole entry): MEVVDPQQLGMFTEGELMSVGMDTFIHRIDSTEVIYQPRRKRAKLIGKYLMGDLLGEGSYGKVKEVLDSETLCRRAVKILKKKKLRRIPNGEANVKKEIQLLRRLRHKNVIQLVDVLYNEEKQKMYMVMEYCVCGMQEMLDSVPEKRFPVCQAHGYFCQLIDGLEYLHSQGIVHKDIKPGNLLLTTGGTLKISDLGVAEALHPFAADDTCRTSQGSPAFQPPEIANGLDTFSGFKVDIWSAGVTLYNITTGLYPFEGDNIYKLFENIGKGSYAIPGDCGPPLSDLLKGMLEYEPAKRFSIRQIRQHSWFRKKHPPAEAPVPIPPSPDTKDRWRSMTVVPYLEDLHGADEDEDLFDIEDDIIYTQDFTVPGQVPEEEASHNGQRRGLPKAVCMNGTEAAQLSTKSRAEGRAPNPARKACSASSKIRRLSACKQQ
Sequence of Dual specificity testis-specific protein kinase 1 (Homo sapiens) (Q15569 whole entry, looked up): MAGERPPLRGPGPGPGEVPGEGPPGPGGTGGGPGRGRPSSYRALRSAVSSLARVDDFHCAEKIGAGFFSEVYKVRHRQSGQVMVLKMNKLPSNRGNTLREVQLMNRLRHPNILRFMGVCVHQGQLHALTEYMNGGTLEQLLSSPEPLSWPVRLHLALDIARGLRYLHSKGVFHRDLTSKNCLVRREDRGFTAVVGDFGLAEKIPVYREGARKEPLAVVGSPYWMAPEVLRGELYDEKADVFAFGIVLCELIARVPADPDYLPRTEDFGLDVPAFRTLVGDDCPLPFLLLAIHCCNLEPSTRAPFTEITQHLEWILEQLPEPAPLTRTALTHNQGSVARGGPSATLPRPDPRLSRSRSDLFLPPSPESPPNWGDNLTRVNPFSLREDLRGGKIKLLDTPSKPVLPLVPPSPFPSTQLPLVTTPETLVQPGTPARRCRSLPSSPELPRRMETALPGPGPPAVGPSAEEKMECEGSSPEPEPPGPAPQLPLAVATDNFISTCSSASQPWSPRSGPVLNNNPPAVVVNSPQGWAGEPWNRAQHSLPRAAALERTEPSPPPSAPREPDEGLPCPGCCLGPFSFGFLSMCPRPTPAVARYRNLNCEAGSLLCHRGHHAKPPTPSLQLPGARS
Sequence of Testis-specific serine/threonine-protein kinase 1 (Homo sapiens) (Q9BXA7 whole entry): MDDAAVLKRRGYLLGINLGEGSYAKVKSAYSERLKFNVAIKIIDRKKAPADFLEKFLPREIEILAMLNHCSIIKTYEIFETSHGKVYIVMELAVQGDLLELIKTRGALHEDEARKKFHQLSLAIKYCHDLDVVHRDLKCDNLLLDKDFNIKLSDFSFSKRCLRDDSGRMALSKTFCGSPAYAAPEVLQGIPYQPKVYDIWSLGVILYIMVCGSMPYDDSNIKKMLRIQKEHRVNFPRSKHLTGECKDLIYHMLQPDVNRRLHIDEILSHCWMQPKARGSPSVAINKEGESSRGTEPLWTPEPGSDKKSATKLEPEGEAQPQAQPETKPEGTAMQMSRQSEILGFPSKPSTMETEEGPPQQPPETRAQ
Sequence of Maternal embryonic leucine zipper kinase (Homo sapiens) (Q14680 whole entry, looked up): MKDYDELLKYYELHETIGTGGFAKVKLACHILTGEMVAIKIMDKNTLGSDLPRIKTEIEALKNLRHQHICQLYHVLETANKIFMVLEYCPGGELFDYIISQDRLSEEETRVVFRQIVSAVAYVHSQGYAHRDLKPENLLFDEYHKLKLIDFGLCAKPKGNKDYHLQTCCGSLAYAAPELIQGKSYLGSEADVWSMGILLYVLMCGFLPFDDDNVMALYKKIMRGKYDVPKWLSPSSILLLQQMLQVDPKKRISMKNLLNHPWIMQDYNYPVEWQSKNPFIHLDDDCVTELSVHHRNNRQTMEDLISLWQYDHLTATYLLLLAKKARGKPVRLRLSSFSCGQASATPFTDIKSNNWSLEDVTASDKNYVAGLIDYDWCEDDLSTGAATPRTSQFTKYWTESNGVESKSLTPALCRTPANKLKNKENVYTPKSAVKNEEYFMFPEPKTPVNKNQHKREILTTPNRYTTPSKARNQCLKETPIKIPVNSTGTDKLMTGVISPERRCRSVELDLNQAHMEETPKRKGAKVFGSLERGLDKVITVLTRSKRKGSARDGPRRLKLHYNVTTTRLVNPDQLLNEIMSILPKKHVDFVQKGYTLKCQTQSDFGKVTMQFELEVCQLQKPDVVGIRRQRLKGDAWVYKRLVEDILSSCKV
Sequence of Rho-associated protein kinase 2 (Homo sapiens) (O75116 whole entry, looked up): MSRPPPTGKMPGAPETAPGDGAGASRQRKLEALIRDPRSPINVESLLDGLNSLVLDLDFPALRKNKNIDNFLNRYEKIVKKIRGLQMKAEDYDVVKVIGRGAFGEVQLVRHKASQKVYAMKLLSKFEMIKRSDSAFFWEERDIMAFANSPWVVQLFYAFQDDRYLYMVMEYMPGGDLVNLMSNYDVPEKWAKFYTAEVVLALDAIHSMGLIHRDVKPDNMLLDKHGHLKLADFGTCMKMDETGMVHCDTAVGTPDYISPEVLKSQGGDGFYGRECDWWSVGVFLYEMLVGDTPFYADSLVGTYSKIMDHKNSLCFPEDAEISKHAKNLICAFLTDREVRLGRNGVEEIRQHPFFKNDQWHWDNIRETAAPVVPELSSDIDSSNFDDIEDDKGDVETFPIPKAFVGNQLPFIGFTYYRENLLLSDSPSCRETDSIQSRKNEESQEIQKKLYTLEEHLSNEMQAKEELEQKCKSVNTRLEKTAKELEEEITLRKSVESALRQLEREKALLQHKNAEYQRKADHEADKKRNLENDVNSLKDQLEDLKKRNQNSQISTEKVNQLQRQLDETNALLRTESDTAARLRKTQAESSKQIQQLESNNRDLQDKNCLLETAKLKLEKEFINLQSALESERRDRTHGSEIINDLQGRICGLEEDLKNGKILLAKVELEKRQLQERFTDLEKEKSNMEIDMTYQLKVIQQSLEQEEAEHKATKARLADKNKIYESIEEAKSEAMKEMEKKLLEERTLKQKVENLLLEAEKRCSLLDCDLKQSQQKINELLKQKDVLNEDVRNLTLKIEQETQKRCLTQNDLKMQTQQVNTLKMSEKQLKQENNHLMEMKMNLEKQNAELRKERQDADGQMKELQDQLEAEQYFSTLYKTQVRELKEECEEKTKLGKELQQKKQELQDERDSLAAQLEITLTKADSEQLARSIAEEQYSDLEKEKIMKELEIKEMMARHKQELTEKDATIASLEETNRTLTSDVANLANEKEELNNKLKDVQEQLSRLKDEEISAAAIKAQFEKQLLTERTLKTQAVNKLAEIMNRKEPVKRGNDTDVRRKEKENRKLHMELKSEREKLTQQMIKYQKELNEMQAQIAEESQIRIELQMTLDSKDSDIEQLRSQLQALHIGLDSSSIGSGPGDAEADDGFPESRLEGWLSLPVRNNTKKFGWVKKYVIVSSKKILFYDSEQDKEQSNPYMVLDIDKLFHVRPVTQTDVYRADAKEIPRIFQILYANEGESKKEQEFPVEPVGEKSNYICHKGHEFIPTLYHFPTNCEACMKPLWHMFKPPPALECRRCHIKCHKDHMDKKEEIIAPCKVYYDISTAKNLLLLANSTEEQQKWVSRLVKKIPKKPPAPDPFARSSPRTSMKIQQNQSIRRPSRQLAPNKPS
Sequence of Serine/threonine-protein kinase SIK3 (Homo sapiens) (Q9Y2K2 whole entry, looked up): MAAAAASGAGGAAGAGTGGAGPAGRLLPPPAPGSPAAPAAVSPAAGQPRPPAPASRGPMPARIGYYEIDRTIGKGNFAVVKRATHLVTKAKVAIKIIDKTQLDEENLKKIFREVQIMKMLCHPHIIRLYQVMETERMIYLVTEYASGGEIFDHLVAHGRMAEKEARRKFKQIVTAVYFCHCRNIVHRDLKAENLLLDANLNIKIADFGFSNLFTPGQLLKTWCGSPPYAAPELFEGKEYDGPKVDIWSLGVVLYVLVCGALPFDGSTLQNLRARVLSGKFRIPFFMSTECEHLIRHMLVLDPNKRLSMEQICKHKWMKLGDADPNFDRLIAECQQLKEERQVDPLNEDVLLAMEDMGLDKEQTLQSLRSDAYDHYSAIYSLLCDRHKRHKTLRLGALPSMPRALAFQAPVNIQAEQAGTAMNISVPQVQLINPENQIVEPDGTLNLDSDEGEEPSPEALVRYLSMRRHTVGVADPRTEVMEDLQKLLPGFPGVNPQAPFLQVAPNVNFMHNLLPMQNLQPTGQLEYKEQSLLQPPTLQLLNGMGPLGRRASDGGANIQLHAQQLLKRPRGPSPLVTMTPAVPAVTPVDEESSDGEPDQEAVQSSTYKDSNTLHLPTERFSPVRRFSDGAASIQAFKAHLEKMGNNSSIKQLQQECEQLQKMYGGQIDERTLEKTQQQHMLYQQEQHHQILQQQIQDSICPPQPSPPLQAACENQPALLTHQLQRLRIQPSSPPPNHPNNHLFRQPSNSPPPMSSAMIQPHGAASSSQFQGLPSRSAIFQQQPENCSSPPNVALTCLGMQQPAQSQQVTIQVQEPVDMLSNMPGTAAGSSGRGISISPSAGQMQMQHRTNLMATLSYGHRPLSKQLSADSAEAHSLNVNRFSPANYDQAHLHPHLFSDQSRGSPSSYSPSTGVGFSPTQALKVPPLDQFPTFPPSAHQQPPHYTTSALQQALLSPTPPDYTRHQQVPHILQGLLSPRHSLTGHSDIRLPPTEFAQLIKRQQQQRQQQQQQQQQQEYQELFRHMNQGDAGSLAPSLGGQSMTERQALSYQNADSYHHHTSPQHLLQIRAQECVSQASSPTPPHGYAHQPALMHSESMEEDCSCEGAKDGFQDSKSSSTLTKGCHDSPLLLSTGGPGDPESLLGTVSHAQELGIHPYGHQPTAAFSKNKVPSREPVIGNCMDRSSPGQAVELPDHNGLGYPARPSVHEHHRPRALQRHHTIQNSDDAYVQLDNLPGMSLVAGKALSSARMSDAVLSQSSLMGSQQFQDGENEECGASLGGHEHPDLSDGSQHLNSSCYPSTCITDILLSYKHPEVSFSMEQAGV

**Q.** For Cc1ccc(-c2cc(C(=O)Nc3ccnc(Cl)c3)nn2-c2ccc3ccccc3n2)cc1, which Activity [1] is on record?
**A.** The Activity was 101%.

**Q.** What about the Activity [2] of the same compound?
**A.** The Activity was 107%.

**Q.** What about the Activity [3] of the same compound?
**A.** The Activity was 90%.

**Q.** And the Activity [4]?
**A.** The Activity was 81%.

**Q.** What about the Activity [5] of the same compound?
**A.** The Activity was 90%.

**Q.** And the Activity [6]?
**A.** The Activity was 94%.

**Q.** And the Activity [7]?
**A.** The Activity was 85%.

**Q.** What about the Activity [8] of the same compound?
**A.** The Activity was 90%.

**Q.** And the Activity [9]?
**A.** The Activity was 128%.

**Q.** And the Activity [10]?
**A.** The Activity was 115%.

**Q.** What about the Activity [11] of the same compound?
**A.** The Activity was 58.7%.

**Q.** What about the Activity [12] of the same compound?
**A.** The Activity was 74%.

**Q.** And the Activity [13]?
**A.** Its Activity is 103%.

**Q.** What about the Activity [14] of the same compound?
**A.** Its Activity is 11.1%.

**Q.** What about the Activity [15] of the same compound?
**A.** The Activity was 76%.

**Q.** What about the Activity [16] of the same compound?
**A.** Its Activity is 136%.

**Q.** What about the Activity [17] of the same compound?
**A.** Its Activity is 118%.

**Q.** What about the Activity [18] of the same compound?
**A.** The Activity was 110%.

**Q.** What about the Activity [19] of the same compound?
**A.** The Activity was 98%.

**Q.** And the Activity [20]?
**A.** Its Activity is 105%.

**Q.** What about the Activity [21] of the same compound?
**A.** Its Activity is 99%.

**Q.** What about the Activity [22] of the same compound?
**A.** Its Activity is 19.9%.

**Q.** What about the Activity (Huh-7) of the same compound?
**A.** The Activity was “Active”.
